Screens deposited in PubChem by Johns Hopkins Ion Channel Center.
In the library only some 3.5% were active in any assay of this set; here they are far more common.
MrgX1 allo act – positive allosteric modulators of MrgX1, primary screen, HEK293 cells, Fluo-4 calcium flux; 0.63% of 310,000 active; AID 588675, 2011; Mas-related G-protein coupled receptor member X1 (Homo sapiens), Q96LB2; FDSS; active compounds read high; B-score at 10 µM;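 active = plate-corrected calcium response at least 3 library SD above typical, normal starting fluorescence, not activating the receptor alone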;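 also: compound read alongside a low EC10 to EC30 dose of BAM8-22 agonist; peak minus trough fluorescence over baseline measured at the second addition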
Target sequence (Q96LB2 whole entry, looked up): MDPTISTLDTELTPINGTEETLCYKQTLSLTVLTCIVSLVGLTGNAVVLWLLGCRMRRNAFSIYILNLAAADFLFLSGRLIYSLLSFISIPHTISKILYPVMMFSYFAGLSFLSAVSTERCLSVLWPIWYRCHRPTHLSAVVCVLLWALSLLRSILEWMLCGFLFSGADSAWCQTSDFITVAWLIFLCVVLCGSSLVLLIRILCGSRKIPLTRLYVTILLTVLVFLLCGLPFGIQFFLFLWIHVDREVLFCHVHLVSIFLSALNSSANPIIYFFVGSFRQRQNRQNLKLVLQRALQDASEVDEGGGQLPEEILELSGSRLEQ
RGS4 inh – RGS4 inhibitors, primary screen, cell-based, HEK293 M3R inducible RGS4, calcium flux; Fluo-4 calcium flux; active compounds read high; triggered by carbachol at its EC20; B-score at 10 µM; 0.45% of 310,000 active; AID 463165, 2010;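 active = B-score, a plate-corrected calcium signal, over three deviations above library mean, with baseline fluorescence within five deviations of library mean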;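 also: RGS4 expression induced by doxycycline in cells with stable M3 receptor; B-score is computed from the integrated fluorescence ratio over baseline after carbachol; higher B-score means a larger calcium signal and so more RGS4 inhibition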
Target sequence (P49798 whole entry, looked up): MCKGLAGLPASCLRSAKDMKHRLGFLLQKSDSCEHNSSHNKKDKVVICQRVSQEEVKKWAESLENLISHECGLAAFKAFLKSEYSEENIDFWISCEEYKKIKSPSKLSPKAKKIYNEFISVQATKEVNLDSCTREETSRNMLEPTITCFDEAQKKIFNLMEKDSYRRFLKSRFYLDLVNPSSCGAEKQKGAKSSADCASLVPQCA
MrgX1 antag – antagonists of human MrgX1 receptor, primary screen, HEK293 cells, Fluo-4 calcium flux | BAM8-22 antagonism; active compounds read low | B-score at 10 µM | 1.3% of 310,000 active | AID 588676, 2011;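 active = calcium-response B-score plate-corrected more than 3 library SD below zero, starting fluorescence within 5 deviations, no agonist response on first addition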;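 also: peak minus trough fluorescence over baseline after final BAM8-22 challenge near maximal dose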
RGS4 pot – RGS4 potentiators or activators, primary screen, cell-based, HEK293 M3R inducible RGS4, calcium flux; carbachol calcium flux Fluo4; active compounds read low; B-score at 10 µM; 0.92% of 310,000 active; AID 463111, 2010;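 active = B-score of the integrated calcium signal more than 4 SD below the library mean, with starting fluorescence not abnormally high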;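 also: negative B-score means reduced calcium response which marks RGS4 activation or potentiation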
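System: HEK293 FlpIn-TREx cells, stable M3R, doxycycline-inducible RGS4. Timing: overnight RGS4 induction, 30 min dye load 37 °C, 20 min compound RT. Also added: carbachol, ECmax concentration. Measured by: Fluo4 fluorescence kinetic imaging of calcium. Evaluation: integrated calcium ratio converted to B score.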
MrgX1 agonist – agonists of human MrgX1 receptor, primary screen, HEK293 cells, Fluo-4 calcium flux; Mas-related G-protein coupled receptor member X1 (Homo sapiens), Q96LB2; Fluo-4 calcium fluorescence, agonist mode; active compounds read high; B-score at 10 µM; 0.44% of 310,000 active; AID 588627, 2011;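 active = calcium response B-score plate-corrected fluorescence ratio at least 3 library SD, with starting fluorescence B-score inside 5 SD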
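Test system: HEK293 cells stably expressing human MrgX1 receptor; amount: 15,000 cells per well; doses: compound delivered in addition one of three; times: overnight plating before 1 h dye loading; detection: Fluo-4 NW calcium-flux fluorescence, kinetic read; read-out basis: B-scored fluorescence response ratio; controls: positive and negative controls per plate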
Numbers without * were called inactive; i = inactive; / = not tested or not shown.

SMILES	MrgX1 allo act	RGS4 inh	MrgX1 antag	RGS4 pot	MrgX1 agonist
COc1ccc(-n2cc(-c3ccccc3)c3c(N4CC(C)OC(C)C4)ncnc32)cc1 (configuration not stated)	i	i	i	-7*	i
CCS(=O)(=O)N1CCC(C(=O)Nc2cccc(F)c2)CC1	i	i	i	i	i
NC(N)=N/N=C/c1ccc2cccc(OCc3ccccc3)c2n1	i	i	-5.3*	i	i
O=C1N2CCCc3cccc(c32)C12Nc1ccccc1S2 (configuration not stated)	/	i	/	i	/
Cc1c(/C=N/NC(=O)c2ccccc2O)c2ccccn2c1C(=O)c1ccc(F)cc1	i	i	-7.1*	i	i
CC(C(=O)Nc1ccc(F)c(F)c1F)N(C)CCOc1ccccc1 (configuration not stated)	i	i	i	i	i
Cc1ccc(-c2c[n+](CC(=O)N3c4ccccc4Sc4ccccc43)c3n2CCC3)cc1	i	i	i	-8.9*	i
COc1cccc(/C=N/NC(=O)c2ccoc2C)c1	i	i	i	-8.5*	i
CC(C)(C)c1cc(CCC(=O)NNC(=S)NC(=O)c2ccccc2)cc(C(C)(C)C)c1O	i	i	i	i	50*
Cc1ccc(SCC(=O)OC(C)C(=O)NCc2ccccc2)cc1C (configuration not stated)	i	i	i	i	i
CN(C)CCN(C(=O)c1ccc(S(=O)(=O)N(C)c2ccccc2)cc1)c1nc2cc3c(cc2s1)OCCO3	i	i	i	-7.8*	i
CCc1cccc(NC(=O)C2CCCN2C(=O)Nc2ccc(C)cc2)c1 (configuration not stated)	i	i	i	i	i
CC(SC#N)C(=O)C12CC3CC(CC(C3)C1)C2 (configuration not stated)	i	i	-5.1*	i	i
COc1ccccc1OCCC(=O)OCC(=O)NC(C)c1ccccc1 (configuration not stated)	i	i	-6.1*	i	i
CN(C)c1ncnc2sc(-c3ccccc3)cc12	i	i	-7.1*	i	i
CCOC(=O)c1cc(-c2ccc(/C=C3/C(=O)N(c4ccc(C(=O)O)cc4)N=C3C)o2)ccc1Cl	i	i	i	-7.3*	i
COc1cc2[nH]c(=O)n(CCCCCC(=O)N3CC=C(c4ccccc4)CC3)c(=O)c2cc1OC	i	i	i	-8.8*	i
CC(=O)NN1C(=O)/C(=C/c2ccc(Br)o2)SC1=S	7.1*	i	i	i	i
CS(=O)(=O)N1N=C(c2ccccc2)CC1c1ccc2nccnc2c1 (configuration not stated)	i	i	i	i	i
CCOc1ccccc1N1CCN(CC(=O)NC(C)c2ccccc2)CC1 (configuration not stated)	i	i	i	i	i
CCN(CC)C(=O)NC(c1ccc(C)c(F)c1)C(Cl)(Cl)Cl (configuration not stated)	i	i	i	i	i
Cc1c(Cl)c([N+](=O)[O-])nn1CCCC(=O)Nc1c(C)n(C)n(-c2ccccc2)c1=O	i	i	i	-7.3*	i
Cc1ccc(C)c(C(=O)COC(=O)CN2C(=O)C3C4CCC(C4)C3C2=O)c1 (configuration not stated)	i	i	i	i	i
CC(C[N+](C)(C)C)OC(=O)C1(c2ccccc2)CCCC1 (configuration not stated)	i	i	i	-10*	i
O=C1N/C(=C/c2ccc(Br)cc2)C(O)=C1C=NCc1ccccc1	i	i	i	i	i
SMILES	MrgX1 allo act	RGS4 inh	MrgX1 antag	RGS4 pot	MrgX1 agonist
Cn1c(SCC(=O)NCCc2ccccc2)ncc(C(=O)Nc2ccc(F)cc2)c1=O	i	i	i	i	i
COc1ccc(C(=O)Nc2cc(OC)c(Cl)cc2Cl)cc1	i	i	i	i	i
CCC(NC(C)C)C(O)c1ccc(O)c2[nH]c(=O)ccc12 (configuration not stated)	i	i	i	i	28*
O=[N+]([O-])c1ncccc1OCc1ccccc1Br	i	i	i	i	i
CCCCC1C2C(=O)N(c3ccc(C)cc3)C(=O)C2ON1c1ccccc1 (configuration not stated)	i	i	i	i	i
CN1C(=O)/C(=C\c2ccc(N(C)C)cc2)OC1=S	i	i	i	i	63*
O=C(Nc1ncc2c(n1)-c1ccccc1CC2)c1cccc(Cl)c1	i	i	i	i	i
CN(C)CC[C@@H](c1ccc(Br)cc1)c1ccccn1	i	i	i	i	i
O=C(Nc1ccc(N2CCOCC2)c(Cl)c1)c1cc2ccccc2o1	i	i	i	-7.6*	i
COc1ccccc1/C=C/C(=O)OCC(=O)NNC(=O)c1ccccc1	i	i	-5.2*	i	i
Cc1cc(C(=O)O)ccc1-c1ccc(/C=C2\SC(=O)N(CC(=O)Nc3ccc4c(c3)OCO4)C2=O)o1	i	i	i	i	i
Oc1ccc(Nc2nnc(-c3ccc(O)cc3)c3ccccc23)cc1	i	i	i	i	i
Cc1c(C(=O)N2CCc3ccccc3C2)oc2ccccc12	i	i	i	i	i
CN1/C(=C\C(=S)NC(=O)c2cccc(Br)c2)C(C)(C)c2ccccc21	i	i	i	i	i
CCOC(=O)N1CCN(S(=O)(=O)c2ccc(C(=O)N(CCCN(C)C)c3nc4cc(OC)ccc4s3)cc2)CC1	i	i	i	-7.6*	i
CCOC(=O)c1ccc2c(c1)n(CC)c(/C=C/N(C)c1ccccc1)[n+]2CC	i	i	-5*	i	i
Cc1cc(N2CCC(C)CC2)n2ncc(-c3ccccc3)c2n1	i	i	i	-7.3*	i
O=C(CNc1n[nH]c(=O)[nH]c1=O)N/N=C/C=C/c1ccccc1	i	i	i	i	i
CS(=O)(=O)c1ccc(N2CCN(c3ccccn3)CC2)c([N+](=O)[O-])c1	i	i	i	i	i
C(=C1/CCCC2=C1Nc1ncnn1C2c1ccccc1)/c1ccccc1 (configuration not stated)	7.3*	i	-5*	i	i
COc1ccccc1C(=O)CN1C(=O)NC2(CCc3ccccc32)C1=O (configuration not stated)	i	i	i	i	i
CCCCn1c(N)c(N(CCC(C)C)C(=O)C2=NN(c3cc(C)ccc3C)C(=O)CC2)c(=O)[nH]c1=O	i	i	i	i	i
